One may read the IC50 as the concentration that inhibits the measured activity by half. Lower therefore signals greater potency in that assay. A word on the half-life: it is the time needed for the level to fall by half in the phase considered.

Structures are written as SMILES. Bounds are passed on as bounds.

24 compounds from ChEMBL document CHEMBL3414516, “Novel pyridyl substituted 4,5-dihydro-[1,2,4]triazolo[4,3-a]quinolines as potent and selective aldosterone synthase inhibitors with improved in vitro metabolic stability” (J Med Chem, 2015) can be followed below.

The target in data set [1] is T1, Cytochrome P450 11B1, mitochondrial (Homo sapiens, UniProt P15538).
T1 sequence (P15538 whole entry): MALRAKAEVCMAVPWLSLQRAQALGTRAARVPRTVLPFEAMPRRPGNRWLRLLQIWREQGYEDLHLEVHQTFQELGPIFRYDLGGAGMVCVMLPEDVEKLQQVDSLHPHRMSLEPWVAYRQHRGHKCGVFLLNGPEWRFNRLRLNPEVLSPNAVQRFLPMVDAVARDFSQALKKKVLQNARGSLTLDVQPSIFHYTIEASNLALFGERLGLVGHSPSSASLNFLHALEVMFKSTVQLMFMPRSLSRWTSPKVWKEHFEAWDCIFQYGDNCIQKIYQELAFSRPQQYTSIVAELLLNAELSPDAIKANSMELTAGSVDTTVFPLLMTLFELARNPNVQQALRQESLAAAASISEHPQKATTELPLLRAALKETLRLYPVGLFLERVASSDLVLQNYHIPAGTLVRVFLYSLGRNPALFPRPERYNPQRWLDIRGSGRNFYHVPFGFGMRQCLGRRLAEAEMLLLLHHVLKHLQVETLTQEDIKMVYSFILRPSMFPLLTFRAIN
Kind of data set: Inhibition of human CYP11B1 expressed in V79 MZh cells using [14C]-deoxycorticosterone substrate incubated for 6 hrs by HPTLC method. It counts as cell-based, V79MZh. In outline:
(§1)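 V79 MZh cells expressing human CYP11B1 or CYP11B2 were incubated 6 h with [¹⁴C]-deoxycorticosterone and inhibitor at various concentrations. Steroids were extracted with ethyl acetate, separated by HPTLC and quantified by phosphoimager.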

For data set [2], the target named is T2, Steroid 17-alpha-hydroxylase/17,20 lyase (Homo sapiens, UniProt P05093).
T2 sequence (P05093 whole entry): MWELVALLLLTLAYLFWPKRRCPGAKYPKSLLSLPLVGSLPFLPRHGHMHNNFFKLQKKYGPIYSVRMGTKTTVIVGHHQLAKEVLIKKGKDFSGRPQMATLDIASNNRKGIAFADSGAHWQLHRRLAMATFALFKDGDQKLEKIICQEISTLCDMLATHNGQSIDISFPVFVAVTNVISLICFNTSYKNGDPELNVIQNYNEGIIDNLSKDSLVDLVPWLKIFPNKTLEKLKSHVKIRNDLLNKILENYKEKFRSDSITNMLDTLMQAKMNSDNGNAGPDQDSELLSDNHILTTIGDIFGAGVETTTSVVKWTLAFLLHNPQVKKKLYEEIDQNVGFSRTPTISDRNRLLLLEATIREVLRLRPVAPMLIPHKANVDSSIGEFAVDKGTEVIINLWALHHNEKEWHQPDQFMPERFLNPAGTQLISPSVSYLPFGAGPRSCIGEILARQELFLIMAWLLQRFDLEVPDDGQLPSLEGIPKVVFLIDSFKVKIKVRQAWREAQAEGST
The data set is described as follows: Inhibition of human CYP17 expressed in Escherichia coli coexpressing human CYP17 and NADPH-P450 reductase.

Data set [3] has as its target T3, Cytochrome P450 11B2, mitochondrial (Homo sapiens, UniProt P19099).
T3 sequence (P19099 whole entry): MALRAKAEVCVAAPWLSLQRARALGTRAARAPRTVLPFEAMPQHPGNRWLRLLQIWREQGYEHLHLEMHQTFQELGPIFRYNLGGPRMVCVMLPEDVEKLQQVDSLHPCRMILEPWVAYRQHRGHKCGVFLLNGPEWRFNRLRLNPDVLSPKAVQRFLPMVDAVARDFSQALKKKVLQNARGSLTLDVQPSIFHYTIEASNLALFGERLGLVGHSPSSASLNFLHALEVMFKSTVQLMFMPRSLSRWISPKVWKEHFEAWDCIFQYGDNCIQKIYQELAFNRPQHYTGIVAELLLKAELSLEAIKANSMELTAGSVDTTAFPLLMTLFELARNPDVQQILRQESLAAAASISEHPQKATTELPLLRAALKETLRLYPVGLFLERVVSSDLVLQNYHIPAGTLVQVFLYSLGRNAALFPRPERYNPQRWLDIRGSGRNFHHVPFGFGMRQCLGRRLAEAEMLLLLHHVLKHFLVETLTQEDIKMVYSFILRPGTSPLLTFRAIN
The data set is described as follows: Inhibition of human CYP11B2 expressed in V79 MZh cells using [14C]-deoxycorticosterone substrate incubated for 6 hrs by HPTLC method. The format is cell-based, V79MZh. The essentials: as §1

The target of a further data set is T4, Aromatase (Homo sapiens, UniProt P11511).
T4 sequence (P11511 whole entry): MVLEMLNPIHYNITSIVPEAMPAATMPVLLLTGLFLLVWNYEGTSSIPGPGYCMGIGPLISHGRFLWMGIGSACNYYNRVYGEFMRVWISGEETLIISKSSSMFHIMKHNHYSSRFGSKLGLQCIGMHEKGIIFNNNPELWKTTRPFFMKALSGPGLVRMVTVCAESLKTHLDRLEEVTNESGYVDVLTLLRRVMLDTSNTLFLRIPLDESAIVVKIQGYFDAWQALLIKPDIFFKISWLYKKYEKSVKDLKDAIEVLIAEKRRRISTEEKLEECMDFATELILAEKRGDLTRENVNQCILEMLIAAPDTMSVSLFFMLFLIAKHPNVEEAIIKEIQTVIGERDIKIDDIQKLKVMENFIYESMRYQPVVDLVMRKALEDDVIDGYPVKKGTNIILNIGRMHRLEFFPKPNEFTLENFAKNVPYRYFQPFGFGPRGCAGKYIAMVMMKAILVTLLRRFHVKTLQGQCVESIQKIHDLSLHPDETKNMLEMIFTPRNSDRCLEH
The data set is described as follows: Inhibition of CYP19 in human placental microsomes using [1beta-3H]androstenedione substrate. The arrangement: species or system Placenta.

For the next data set, the species on record is Homo sapiens. Kind of data set: Selectivity index, ratio of IC50 for human CYP11B1 to IC50 human CYP11B2.
The nature of data set [4]: Half life in human hepatic microsomes at 1 uM in presence of NADPH system by LC-MS/MS method. The format is ADME, Microsome. The conditions noted are these: liver microsomes. The essentials:
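Pooled mixed-gender human liver microsomes at 0.5 mg/mL final protein in potassium phosphate–MgCl₂ buffer (100 mM, pH 7.4). Compound at 1 μM final with NADPH system, 37 °C. Samples at 2, 5, 15, 30 and 45 min, quenched with acetonitrile, vortexed, centrifuged, and supernatant analysed by LC–MS/MS.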

Turning to `Fc1cc2c(cc1-c1cccnc1)CCc1nnc(-c3ccncc3)n1-2`, the IC50 (in data set [1]; in data set [2]; in data set [3]; at Aromatase) was over 10 µM throughout.

For `Fc1cc(-c2cccnc2)cc2c1-n1cnnc1CC2`, in the data set listed under Homo sapiens, the Ratio IC50 was 94. For the same compound, the IC50 (in data set [2]; against Aromatase) was over 10 µM each time.

With `Fc1cc2c(cc1-c1cccnc1)CCc1nncn1-2`, in the data set listed under Homo sapiens, the Ratio IC50 came to 32. Besides, the concentration for half-maximal inhibition (IC50) (in data set [2]; on Aromatase) was over 10 µM in each case.

As to `CC(=O)c1cncc(-c2cc(F)c3c(c2)CCc2nnc(C)n2-3)c1`, the Ratio IC50 in the data set filed under Homo sapiens is 78. Moreover, the IC50 (in data set [2]; on Aromatase) was over 10 µM each time.

Regarding `O=C(c1ccccc1)c1nnc2n1-c1c(F)cc(-c3cccnc3)cc1CC2`, the IC50 in data set [1] was over 10 µM; in data set [2], over 10 µM; in data set [3], 0.708 µM; against Aromatase, over 10 µM.

With `Cc1nnc2n1-c1c(F)cc(-c3cncc(C(F)(F)F)c3)cc1CC2`, the Ratio IC50 in the data set listed under Homo sapiens amounted to 63. The IC50 (in data set [2]; at Aromatase) was over 10 µM each time.

Turning to `Cc1c(F)cncc1-c1cc(F)c2c(c1)CCc1nnc(C)n1-2`, in the data set filed under Homo sapiens, the Ratio IC50 stood at 232. Besides, the IC50 in data set [1] is 4.52 µM; in data set [2], over 10 µM; in data set [3], 0.0195 µM; on Aromatase, over 10 µM.

For the compound `Fc1cc2c(cc1-c1cccnc1)CCc1nnc(-c3ccccc3)n1-2`, the IC50 (in data set [1]; in data set [2]; in data set [3]; at Aromatase) was over 10 µM in each case.

Regarding `Cc1nnc2n1-c1c(F)cc(-c3cncc(C(C)O)c3)cc1CC2` (centres undefined), the Ratio IC50 in the data set listed under Homo sapiens stood at 138. In addition, the IC50 (in data set [2]; at Aromatase) was over 10 µM each time.

In the case of `Cc1nnc2n1-c1c(F)cc(-c3cncc(-c4ccccc4)c3)cc1CC2`, the Ratio IC50 in the data set filed under Homo sapiens is 60. Further, the IC50 (in data set [2]; against Aromatase) was over 10 µM each time.

Turning to `Fc1cc(-c2cccnc2)cc2c1-n1c(nnc1-c1ccccc1)CC2`, the IC50 (in data set [1]; in data set [2]; in data set [3]; at Aromatase) was over 10 µM each time.

Regarding `Fc1cc(-c2cccnc2)cc2c1-n1c(nnc1-c1ccncc1)CC2`, the 50% inhibitory concentration (IC50) (in data set [1]; in data set [2]; in data set [3]; at Aromatase) was over 10 µM each time.

As for `Fc1cc2c(cc1-c1cccnc1)CCc1nnc(Cc3ccccc3)n1-2`, the IC50 in data set [1] was over 10 µM; in data set [2], over 10 µM; in data set [3] it was 4.35 µM; on Aromatase, over 10 µM.

Take `Fc1cncc(-c2cc(F)c3c(c2)CCc2nncn2-3)c1`: the IC50 in data set [1] is over 10 µM; in data set [2], over 10 µM; in data set [3] it was 0.335 µM; on Aromatase it was over 10 µM.

As for `CC(C)c1nnc2n1-c1cc(F)c(-c3cccnc3)cc1CC2`, the IC50 (in data set [1]; in data set [2]; in data set [3]; against Aromatase) was over 10 µM throughout.

As for `Cc1nnc2n1-c1c(F)cc(-c3cncc4ccccc34)cc1CC2`, the Ratio IC50 in the data set listed under Homo sapiens was found to be 49. Also, the IC50 (in data set [2]; against Aromatase) was over 10 µM each time.

As for `CC(C)c1nnc2n1-c1c(F)cc(-c3cccnc3)cc1CC2`, the IC50 (in data set [1]; in data set [2]; in data set [3]; on Aromatase) was over 10 µM each time.

For the compound `Cc1nnc2n1-c1c(F)cc(-c3cccnc3)cc1CC2`, the Ratio IC50 in the data set listed under Homo sapiens came to 272. Also, the IC50 (in data set [2]; against Aromatase) was over 10 µM in each case. For the same compound, in data set [4], the half-life at 1 µM was over 2 h.

Consider `COc1cncc(-c2cc(F)c3c(c2)CCc2nnc(C)n2-3)c1`, for which the Ratio IC50 in the data set listed under Homo sapiens is 89. Besides, the IC50 (in data set [2]; against Aromatase) was over 10 µM in each case.

In the case of `Cc1nnc2n1-c1cc(F)c(-c3cccnc3)cc1CC2`, the Ratio IC50 in the data set listed under Homo sapiens is 96. Further, the IC50 (in data set [2]; at Aromatase) was over 10 µM in each case.

For `CCc1nnc2n1-c1c(F)cc(-c3cccnc3)cc1CC2`, the IC50 is over 10 µM in data set [1], over 10 µM in data set [2], 0.542 µM in data set [3] and over 10 µM on Aromatase.

On to `CCc1nnc2n1-c1cc(F)c(-c3cccnc3)cc1CC2`, for which the IC50 in data set [1] is over 10 µM; in data set [2], over 10 µM; in data set [3], 0.979 µM; on Aromatase, over 10 µM.

In the case of `Cc1nnc2n1-c1c(F)cc(-c3cncc(C#N)c3)cc1CC2`, the IC50 was over 10 µM in data set [1], over 10 µM in data set [2], 1.18 µM in data set [3] and over 10 µM against Aromatase.

`Cc1c(F)cncc1-c1cc(F)c2c(c1)CCc1nncn1-2`: in the data set filed under Homo sapiens, the Ratio IC50 was determined as 134. Besides, the IC50 in data set [1] is 5.7 µM; in data set [2] it was over 10 µM; in data set [3], 0.0425 µM; on Aromatase it was over 10 µM.
